From publication PMC7306618 (CPT: Pharmacometrics & Systems Pharmacology, 2020)
Several values for one entry are separate records, joined by “and”; a condition that tells them apart may be missing. Equal values may be shown once. One block for each compound: values may come before it.

Key:
[1] = Free fraction in plasma and blood/plasma partition ratio; format: in vitro ADME
[2] = MDCK cell monolayer apparent permeability; format: in vitro ADME, Canine; details: dog, MDCK
Procedure, shortened: (§1)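 Apparent permeability of test compound measured across MDCK monolayers alone and at various H‐β‐CD concentrations. These included a 46:1 H‐β‐CD:compound molar ratio, matching ~8 g H‐β‐CD per oral-solution dose with a 100 mg tablet. Change expressed relative to no H‐β‐CD. MDCK Papp was also scaled (scalar 3.9) to human jejunal Peff.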

[3] = test system: Madin‐Darby Canine Kidney (MDCK) cell monolayer; assay: MDCK cell monolayer apparent permeability; format: in vitro ADME; details: molar ratio H‐β‐CD to fenebrutinib 46:1
Procedure, shortened: as §1

CYP3A [4] = assay: Clinical DDI study Part 4: effect of itraconazole on fenebrutinib PK; format: in vivo, human; details: 200 mg itraconazole solution once daily × 8 days; fenebrutinib 100 mg
Human mass balance study = format: in vivo
CYP3A [5] = details: time‐dependent inhibition, cited from earlier work
[6] = Phase I PK of fenebrutinib; format: in vivo, human
Procedure, shortened: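 Oral dosing in phase I studies as solution, capsule (single and multiple-day) and 200 mg tablet. Plasma concentration–time data were used to estimate total clearance and apparent steady-state volume of distribution (Vss/F).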

[7] = format: in vivo, dogs; details: dog, oral tablets, co‐administration with H‐β‐CD
[8] = Fenebrutinib–H‐β‐CD complexation in vitro; format: physicochemical; details: estimated from in vitro experiment
[9] = Fenebrutinib PBPK model parameters; design: species or system human
OATP1B = details: rosuvastatin + fenebrutinib vs rosuvastatin alone; cited from earlier work
human BCRP [10] = target: T1, human BCRP (Homo sapiens, UniProt Q9UNQ0); details: read-out: IC50 BCRP‐mediated efflux; cited from earlier work
T1 sequence (Q9UNQ0 1-655): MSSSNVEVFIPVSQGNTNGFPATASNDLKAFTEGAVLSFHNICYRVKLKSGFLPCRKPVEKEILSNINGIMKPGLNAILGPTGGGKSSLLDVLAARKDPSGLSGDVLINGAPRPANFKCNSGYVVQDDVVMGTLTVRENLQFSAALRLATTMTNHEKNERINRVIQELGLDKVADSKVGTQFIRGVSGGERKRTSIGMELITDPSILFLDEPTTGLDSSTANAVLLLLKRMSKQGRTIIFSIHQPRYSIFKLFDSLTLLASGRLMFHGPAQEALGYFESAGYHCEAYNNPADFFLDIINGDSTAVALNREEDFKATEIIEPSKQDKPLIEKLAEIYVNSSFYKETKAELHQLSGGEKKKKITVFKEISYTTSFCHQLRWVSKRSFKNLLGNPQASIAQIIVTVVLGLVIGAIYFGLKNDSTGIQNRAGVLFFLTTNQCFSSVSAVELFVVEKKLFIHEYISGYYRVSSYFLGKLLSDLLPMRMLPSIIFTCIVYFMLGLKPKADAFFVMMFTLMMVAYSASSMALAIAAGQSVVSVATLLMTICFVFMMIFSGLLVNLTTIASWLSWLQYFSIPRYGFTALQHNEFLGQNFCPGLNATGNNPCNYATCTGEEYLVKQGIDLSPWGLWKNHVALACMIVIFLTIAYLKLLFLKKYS

[11] = Physicochemical properties of fenebrutinib
human BCRP [12] = target: T1, human BCRP; assay: Inhibition of BCRP-mediated efflux in MDCKII cells; format: cell-based
Procedure, shortened: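 Unbound inhibition constants (OATP1B1/1B3 uptake; BCRP efflux) derived as in vitro IC50/2, then corrected by plasma unbound fraction. This was done because the unbound fraction in the transporter incubation was not measured. Values served as gut and liver transporter inputs to the PBPK model.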

OATP1B1/3 and BCRP = details: fenebrutinib 200 mg twice daily for 10 days; cited from earlier work

B/P [1]: 0.61
Papp [2]: 15.1 ×10⁻⁶ cm/s
Decrease in Papp relative to that without H‐β‐CD [3]: ~ 15 fold
Observed change in Tmax with itraconazole (CYP3A [4]): delay
Observed decrease in Cmax with itraconazole (CYP3A [4]): ~ 11% and 11%
Observed increase in AUC0‐t with itraconazole (CYP3A [4]): 2.28 fold and ~ 2.3 fold
Share of elimination through metabolic pathway (f m) (Human mass balance study): > 90%
CL/F ([6]; estimated from phase I PK data): ~ 80 L/hour
Vd/F ([6]; human, plasma, oral): ~13.4 L/kg
Apparent rate and extent of absorption in the presence of H‐β‐CD [7]: substantially decreased
Kcomplex with H‐β‐CD [8]: 27000 M⁻¹
Hepatic clearance as share of total CL ([9]; assigned in model): ~ 95%
clearance ([9]; human): 18.3 mL/min
pK a1 ([11]; diprotic base): 5
pK a2 ([11]; diprotic base): 3.7
logP ([11]; octanol/water): 3.3
pH solubility profile ([11]; pH 2.3): 35.9
pH solubility profile ([11]; pH 2.6): 5.67
pH solubility profile ([11]; pH 3.0): 1.44
pH solubility profile ([11]; pH 3.8): 0.032
pH solubility profile ([11]; pH 5.0): 0.001
pH solubility profile ([11]; pH 6.1): 0.001
Ki (human BCRP [12]): 0.926 µM
SMILES: C[C@H]1CN(C2COC2)CCN1c1ccc(Nc2cc(-c3ccnc(N4CCn5c(cc6c5CC(C)(C)C6)C4=O)c3CO)cn(C)c2=O)nc1 [fenebrutinib]
Ki (CYP3A [5]; read-out: CYP3A TDI K I (apparent)): 7.9 µM
CYP3A TDI K inact (CYP3A [5]): 0.684 h⁻¹
CYP3A k inact (CYP3A [5]): 0.0114 min⁻¹
Effect of multiple doses on plasma concentration‐time profiles of CP‐I and CP‐III (OATP1B): comparable
IC50 (human BCRP [10]): 9.4 µM

SMILES: CC(C)c1nc(N(C)S(C)(=O)=O)nc(-c2ccc(F)cc2)c1/C=C/[C@@H](O)C[C@@H](O)CC(=O)O [rosuvastatin]
Observed increase in AUC0–t with fenebrutinib (OATP1B1/3 and BCRP): ~2.6 fold
Observed increase in Cmax with fenebrutinib (OATP1B1/3 and BCRP): ~ 5 fold
